Activity calls are given as the source filed them. No cut-off for these calls is given here.
Assays:
[1] = Cytotoxicity in human HepG2 cells incubated for 24 hrs by MTT assay; type: toxicity, cell-based
Method in brief: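 HepG2 cells, 1 × 10^4 per well in DMEM/10% FBS, 24 h attachment; compounds 200 to 0.19 μg ml−1 for 24 h at 37 °C, 5% CO2; MTT 2.5 mg ml−1 for 3 h, formazan in DMSO, OD 570 nm; doxorubicin 10 μM control.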

Staphylococcus aureus [2] = assay: Induction of resistance development in methicillin-resistant Staphylococcus aureus ATCC 15187 at 0.5 MIC measured after […]; type: functional, organism-based; details: 0.5 M
Method in brief: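 Bacteria serially passaged under sublethal drug exposure over 20 days, with MIC redetermined at each passage; vancomycin and norfloxacin as controls.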

Staphylococcus aureus [3] = assay: Induction of morphological disruption in Staphylococcus aureus ATCC 29213 incubated for 2 to 6 hrs by SEM analysis; type: functional, organism-based; details: time 2-6 hrs
Method in brief: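 S. aureus incubated 2 h and 6 h with compound at 1×, 2×, 4× MIC, imaged by scanning electron microscopy; untreated, vancomycin and daptomycin (1×, 2× MIC) controls.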

Staphylococcus aureus [4] = assay: Induction of membrane permeabilization in methicillin-resistant Staphylococcus aureus ATCC 15187 at 1 to 8 times MIC measured after 80 mins by PI staining based analysis relative to control; type: functional; details: 1.333 h
Method in brief: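 Propidium iodide uptake measured over time in bacteria exposed to 1×, 2×, 4× and 8× MIC, with vancomycin 4× and 8× MIC and a blank control; percentage membrane permeabilization read up to 80 min.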

[5] = C0 in male Balb/c mouse at 1 mg/kg, iv by LC-MS/MS analysis; type: ADME, organism-based; details: in vivo
Method in brief: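 Balb/c mice dosed 1 mg kg−1 intravenously or 30 mg kg−1 orally (2.5 mg kg−1 oral also given); plasma PK parameters derived.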

With `CCCc1nn(C)c2c(Nc3ccc(O)cc3)nc(-c3ccc([N+](=O)[O-])o3)nc12` the IC50 at 24 h [1] was over 50 µg/mL, the Activity (Staphylococcus aureus [2]) was “inactive” and the Activity (Staphylococcus aureus [3]) was “Active”. The Activity (Staphylococcus aureus [4]) was 45% and the C0 [5] was 552 ng/mL.
